In ChEMBL document CHEMBL1629563, “Pharmacokinetic and safety evaluation of BILR 355, a second-generation nonnucleoside reverse transcriptase inhibitor, in healthy volunteers” (Antimicrob Agents Chemother, 2008):

Tests used:
[1] = test system: Homo sapiens; experiment: Toxicity in healthy human assessed as occurrence of migraine at 1 mg, po administered as single dose relative to control; format: organism-based; conditions: in vivo
[2] = test system: Homo sapiens; experiment: Toxicity in healthy human assessed as occurrence of neurological eyelid disorder at 75 mg, po administered as single dose relative to control; format: organism-based; conditions: in vivo
[3] = test system: Homo sapiens; experiment: Toxicity in healthy human assessed as occurrence of flatulence at 1 mg, po administered as single dose relative to control; format: organism-based; conditions: in vivo
[4] = test system: Homo sapiens; experiment: Toxicity in healthy human assessed as occurrence of palpitations at 5 mg, po administered as single dose relative to control; format: organism-based; conditions: in vivo
[5] = test system: Homo sapiens; experiment: Toxicity in healthy human assessed as occurrence of palpitations at 100 mg, po administered as single dose relative to control; format: organism-based; conditions: in vivo
[6] = Half life in healthy human at 50 mg, po administered as single dose coadministered with 100 mg of ritonavir; format: ADME, organism-based; conditions: in vivo
[7] = Half life in healthy human at 62.5 mg, po administered as single dose coadministered with 100 mg of ritonavir; format: ADME, organism-based; conditions: in vivo
[8] = Apparent oral clearance in healthy human at 5 mg, po administered as single dose coadministered with 100 mg of ritonavir; format: ADME, organism-based; conditions: in vivo
In short: (§1)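 Healthy male volunteers, fasted. Ritonavir 100 mg given 10 h before and again together with single oral BILR 355 in PEG solution. EDTA plasma sampled predose to 144 h. LC-MS/MS assay after protein precipitation. Noncompartmental analysis, AUC by linear up/log down trapezoidal rule; Vss = CL/F·(MRTp.o. − 1/Ka).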

[9] = Apparent oral clearance in healthy human at 75 mg, po administered as single dose coadministered with 100 mg of ritonavir; format: ADME, organism-based; conditions: in vivo; in short: as §1
[10] = Mean residence time in high fat fed healthy human at 50 mg, po administered as single dose coadministered with 100 mg of ritonavir; format: ADME, organism-based; conditions: in vivo
[11] = Apparent volume of distribution in terminal phase in healthy human at 5 mg, po administered as single dose coadministered with 100 mg of ritonavir; format: ADME, organism-based; conditions: in vivo, read-out: Vz/F
In short: (§2)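 Healthy male volunteers, fasted overnight, got one oral dose of BILR 355 in PEG solution with 200 ml water. Ritonavir 100 mg was given 10 h before and again with the dose. Plasma was sampled (EDTA) from predose to 144 h and assayed by validated LC-MS/MS. Cmax and Vz/F came from noncompartmental analysis. Vss/F = CL/F·(MRTp.o. − 1/Ka), with Ka from compartmental modelling.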

[12] = Apparent volume of distribution in terminal phase in healthy human at 50 mg, po administered as single dose coadministered with 100 mg of ritonavir; format: ADME, organism-based; conditions: in vivo, read-out: Vz/F; in short: as §2
[13] = Apparent volume of distribution at steady state in high fat fed healthy human at 50 mg, po administered as single dose coadministered with 100 mg of ritonavir; format: ADME, organism-based; conditions: in vivo, read-out: Vss/F
In short: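 Fed cohort: healthy males ate an FDA-recipe high-fat breakfast (about 150/250/500-600 cal from protein/carbohydrate/fat) 30 min before a 50 mg oral dose of BILR 355 in PEG solution. Ritonavir 100 mg was given 10 h before and with the dose. Plasma was sampled over 144 h and assayed by LC-MS/MS. Noncompartmental analysis gave Cmax and Vz/F. Vss/F = CL/F·(MRTp.o. − 1/Ka).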

[14] = Drug excretion in healthy human urine assessed as unchanged drug at 12.5 mg, po administered as single dose coadministered with 100 mg of ritonavir by high-pressure liquid chromatography-tandem mass spectrometry/mass spectrometry method; format: ADME, organism-based; conditions: read-out: Drug uptake
In short: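 Ritonavir 100 mg was given 10 h before and with one oral dose of BILR 355 in PEG solution. Urine was collected by weight as predose blank, then 0-6, 6-24 and 24-72 h, stored at −20°C and assayed by LC-MS/MS. fe = unchanged drug excreted (Ae) as a percentage of dose. Line 50: high-fat breakfast 30 min before dosing.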

[15] = test system: Homo sapiens; experiment: Toxicity in healthy human assessed as occurrence of aphthous stomatitis at 75 mg, po administered as single dose coadministered with 100 mg of ritonavir; format: organism-based; conditions: in vivo
[16] = test system: Homo sapiens; experiment: Toxicity in healthy human assessed as occurrence of fatigue at 5 mg, po administered as single dose coadministered with 100 mg of ritonavir; format: organism-based; conditions: in vivo
[17] = AUC (0 to infinity) in healthy human at 5 mg, po administered as single dose; format: ADME, organism-based; parameters: dose 5 mg, route oral, time infinity; conditions: plasma
In short: (§3)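 Healthy male volunteers, six active plus two placebo per dose group, single oral dose in PEG solution with 200 ml water after overnight fast; breakfast 60 to 90 min post-dose. EDTA plasma sampled predose to 144 h. Assayed by validated LC-MS/MS after protein precipitation. Noncompartmental analysis, AUC by linear up/log down trapezoidal rule; Vss = CL/F·(MRTp.o. − 1/Ka).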

[18] = AUC (0 to infinity) in healthy human at 25 mg, po administered as single dose; format: ADME, organism-based; parameters: dose 25 mg, route oral, time infinity; conditions: plasma; in short: as §3
[19] = AUC (0 to last) in healthy human at 12.5 mg, po administered as single dose; format: ADME, organism-based; parameters: dose 12.5 mg, route oral, time 0 - last; conditions: plasma; in short: as §3
[20] = AUC (0 to last) in healthy human at 50 mg, po administered as single dose; format: ADME, organism-based; parameters: dose 50 mg, route oral, time 0 - last; conditions: plasma; in short: as §3
[21] = AUC (0 to last) in healthy human at 75 mg, po administered as single dose; format: ADME, organism-based; parameters: dose 75 mg, time 0 - last, route oral; conditions: plasma; in short: as §3
[22] = Tmax in healthy human at 75 mg, po administered as single dose; format: ADME, organism-based; conditions: in vivo
[23] = Apparent oral clearance in healthy human at 12.5 mg, po administered as single dose; format: ADME, organism-based; conditions: in vivo; in short: as §3
[24] = Apparent oral clearance in healthy human at 25 mg, po administered as single dose; format: ADME, organism-based; conditions: in vivo; in short: as §3
[25] = Apparent oral clearance in healthy human at 100 mg, po administered as single dose; format: ADME, organism-based; conditions: in vivo; in short: as §3
[26] = Mean residence time in healthy human at 5 mg, po administered as single dose; format: ADME, organism-based; conditions: in vivo
[27] = Mean residence time in healthy human at 12.5 mg, po administered as single dose; format: ADME, organism-based; conditions: in vivo
[28] = Mean residence time in healthy human at 50 mg, po administered as single dose; format: ADME, organism-based; conditions: in vivo
[29] = Mean residence time in healthy human at 100 mg, po administered as single dose; format: ADME, organism-based; conditions: in vivo
[30] = AUC (0 to infinity) in healthy human at 87.5 mg, po administered as single dose coadministered with 100 mg of ritonavir; format: ADME, organism-based; parameters: dose 87.5 mg, time infinity, route oral; conditions: plasma; in short: as §1
[31] = AUC (0 to last) in high fat fed healthy human at 50 mg, po administered as single dose coadministered with 100 mg of ritonavir; format: ADME, organism-based; parameters: dose 50 mg, route oral, time 0 - last; conditions: plasma
In short: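 Fed cohort of 6 healthy men given an FDA-type high-fat breakfast (about 150, 250 and 500 to 600 cal from protein, carbohydrate and fat) 30 min before dosing. Ritonavir 100 mg given 10 h earlier and again with the single oral dose in PEG solution. Plasma sampled to 144 h, LC-MS/MS, noncompartmental analysis.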

[32] = Cmax in healthy human at 25 mg, po administered as single dose coadministered with 100 mg of ritonavir by high-pressure liquid chromatography-tandem mass spectrometry/mass spectrometry method; format: ADME, organism-based; parameters: dose 25 mg, route oral; conditions: in vivo; in short: as §2
[33] = test system: Homo sapiens; experiment: Toxicity in healthy human assessed as occurrence of headache at 100 mg, po administered as single dose relative to control; format: organism-based; conditions: in vivo
[34] = test system: Homo sapiens; experiment: Toxicity in healthy human assessed as occurrence of nausea at 12.5 mg, po administered as single dose relative to control; format: organism-based; conditions: in vivo

SMILES: CCN1c2ncc(CCOc3cc[n+]([O-])c4ccccc34)cc2C(=O)N(C)c2cccnc21 [BILR 355]
- Activity [1]: 0%
- Activity [2]: 16.7%
- Activity [3]: 0%
- Activity [4]: 0%
- Activity [5]: 0%
- half-life [6]: 11.5 h
- half-life [7]: 9.73 h
- CL/F [8]: 122 mL/min
- CL/F [9]: 106 mL/min
- MRT [10]: 18.7 h
- Vd/F [11]: 153 L
- Vd/F [12]: 129 L
- Vd/F [13]: 81.4 L
- dose excreted [14]: 6.37%
- Activity [15]: 0%
- Activity [16]: 0%
- AUC(0-inf) [17]: 36.3 ng·h/mL
- AUC(0-inf) [18]: 142 ng·h/mL
- AUC(0-t) [19]: 56.2 ng·h/mL
- AUC(0-t) [20]: 406 ng·h/mL
- AUC(0-t) [21]: 763 ng·h/mL
- Tmax [22]: 0.667 h
- CL/F [23]: 4100 mL/min
- CL/F [24]: 3400 mL/min
- CL/F [25]: 1320 mL/min
- MRT [26]: 7.74 h
- MRT [27]: 6.12 h
- MRT [28]: 3.2 h
- MRT [29]: 2.23 h
- AUC(0-inf) [30]: 11800 ng·h/mL
- AUC(0-t) [31]: 7970 ng·h/mL
- Cmax [32]: 226 ng/mL
- Activity [33]: 0%
- Activity [34]: 0%
